KCNK3 block = human KCNK3 channel inhibitors, primary screen, CHO cells, FluxOR thallium flux, B-score; Potassium channel subfamily K member 3 (Homo sapiens), O14649; FluxOR fluorescence; stronger effect = lower value; B-score at 10 µM; actives 0.84% (n = 340,000); AID 602410, 2012;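 active = B-score under library mean minus 4 SD, starting fluorescence ratio at most library mean plus 5 SD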;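 also: more negative B-score means stronger inhibition of thallium flux through KCNK3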
Target sequence (O14649 whole entry, looked up): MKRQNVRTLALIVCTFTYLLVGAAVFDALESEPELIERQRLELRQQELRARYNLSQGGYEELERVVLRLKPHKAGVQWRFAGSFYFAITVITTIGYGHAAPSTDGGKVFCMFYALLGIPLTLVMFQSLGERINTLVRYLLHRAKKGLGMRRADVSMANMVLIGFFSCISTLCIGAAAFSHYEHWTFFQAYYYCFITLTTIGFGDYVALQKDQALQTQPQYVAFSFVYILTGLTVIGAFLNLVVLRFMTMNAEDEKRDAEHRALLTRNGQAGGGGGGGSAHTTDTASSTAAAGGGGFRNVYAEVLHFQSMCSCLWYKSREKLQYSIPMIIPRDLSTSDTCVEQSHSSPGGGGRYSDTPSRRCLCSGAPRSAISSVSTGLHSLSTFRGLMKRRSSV
hERG rescue = hERG rescue from dofetilide block, primary screen, cell-based, CHO-hERG, FluxOR thallium flux, dofetilide IC70; Voltage-gated inwardly rectifying potassium channel KCNH2 (Homo sapiens), Q12809; dofetilide IC70 present; activation (rescue from dofetilide block), less the hit threshold, % at 10 µM; actives 0.51% (n = 310,000);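 active = activation above the mean of controls blocked by dofetilide plus 5 SD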;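 also: thallium influx through hERG after potassium depolarization seen as dye fluorescence rise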
KCNK9 block = KCNK9 potassium channel inhibitors, primary screen, HEK293 cells, thallium flux. Potassium channel subfamily K member 9 (Homo sapiens), Q9NPC2. actives 1.2% (n = 310,000). B-score at 10 µM. FluxOR thallium flux fluorescence; stronger effect = lower value;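 active = ratio B-score over 3 SD below the library mean, with starting fluorescence within 5 SD of its mean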;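 also: negative B-score means less thallium flux so channel inhibition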
Cl transport mod = KCC2 cotransporter modulators, thallium flux, primary screen, cell-based, HEK293 KCC2, FluoZin-2 fluorescence, MLSMR | actives 2.2% (n = 190,000) | KCC2 cells, thallium flux FluoZin-2 fluorescence | B-score of Tl+ flux slope (higher = more flux/activation; lower = inhibition) at 10 µM;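 active = thallium flux slope and its plate-corrected score both differing from the plate sample mean at a set confidence after two filtering rounds, in either direction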;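 also: slope of fluorescence scaled to starting intensity during 10 to 20 s after thallium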
KCNQ1 block = inhibitors of human KCNQ1 channel, primary screen, cell-based, thallium flux, high-throughput; actives 1.3% (n = 310,000); B-score at 10 µM; CHO-K1 KCNQ1, FluxOR thallium flux fluorescence; stronger effect = higher value; Potassium voltage-gated channel subfamily KQT member 1 (Homo sapiens), P51787; AID 2642, 2010;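 active = compounds whose thallium flux B-score, printed positive for inhibition, exceeds three library SD while starting fluorescence stays within three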;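 also: channel opened by potassium depolarization with thallium stimulus after 20 min compound exposure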
KCNQ1 pot = potentiators or activators of KCNQ1 channel, primary screen, cell-based, thallium flux, high-throughput. actives 0.35% (n = 310,000). CHO-K1 KCNQ1, thallium flux FluxOR fluorescence; stronger effect = higher value. AID 2648, 2010. B-score at 10 µM. Potassium voltage-gated channel subfamily KQT member 1 (Homo sapiens), P51787;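 active = fluorescence ratio B-score, a plate-corrected score, at least three library SD, with initial intensity B-score within 5 SD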
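Doses: Single concentration per compound, DMSO matched to controls | Test system: KCNQ1-transfected CHO-K1 cells | Timing: 90 min dye loading and 20 min compound exposure, both at room temperature | Measured by: Kinetic FluxOR thallium fluorescence, 10-s 1-Hz baseline, 110-s post-stimulus read | Medium: Assay buffer with matched DMSO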
KCNK9 inh conf = KCNK9 potassium channel inhibitors, confirmation, HEK293 cells, thallium flux, duplicate; shares compounds with KCNK9 block; FluxOR thallium flux fluorescence; inhibition, % at 10 µM; actives 43% (n = 4,900); AID 492992, 2010;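 active = thallium signal inhibited by more than 5 SD of the compound-free buffer control wells, on both duplicate plates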
Kir2-1 spec = mouse Kir2.1 channel inhibition, confirmation, selectivity assay for KCNK9 modulator project, cell-based, HEK293, thallium flux; shares compounds with KCNK9 block; Kir2.1 cells, FluxOR thallium flux fluorescence; inhibition, % at 10 µM; actives 4% (n = 4,900); AID 492993, 2010;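 active = thallium signal drop more than 5 SD beyond the mean of the no-compound control wells, seen in both duplicate plates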;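 also: signal is fluorescence rise after thallium addition divided by baseline fluorescence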
KCNK9 uninduced = thallium flux in non-induced HEK293 cells, confirmation, counter-screen for KCNK9 inhibitor project, cell-based, second counter screen, non-induced KCNK9-HEK293; actives 40% (n = 4,900); inhibition, % at 10 µM; shares compounds with KCNK9 block; AID 492997, 2010; FluxOR thallium flux;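 active = thallium signal drop beyond 5 SD of the untreated control mean, on both duplicate plates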
A number is an active result; – = inactive; · = no result shown. The list is not random: actives were taken first. Their share in the collection is about 4.1%.

SMILES	KCNK3 block	hERG rescue	KCNK9 block	Cl transport mod	KCNQ1 block	KCNQ1 pot	KCNK9 inh conf	Kir2-1 spec	KCNK9 uninduced
CN(Cc1ccc(Br)s1)C(=O)CNC(=O)c1ccc2c(c1)OCO2	–	·	·	·	·	·	·	·	·
Cc1nc2nc(C)n(CCN3CCOCC3)c(=O)c2c(-c2cccc([N+](=O)[O-])c2)c1C(=O)CCCCCCCCCCN1CCC(c2ccccc2)(c2ccccc2)CC1	–	·	·	·	·	·	·	·	·
CN1N=C2c3ccccc3CCC2C1c1ccc(Cl)cc1 (centres undefined)	–	–	–	·	–	–	·	·	·
Cc1ccc(NC(=O)CSCC(=O)Nc2cccc(S(=O)(=O)N3CCCCCC3)c2)cc1	–	·	·	·	·	·	·	·	·
CCOc1ccc(NC(=O)NCc2ccccn2)cc1	–	–	–	·	–	–	·	·	·
NC(=S)n1[nH]c(-c2ccc([N+](=O)[O-])cc2)c(N=Nc2ccccc2[N+](=O)[O-])c1=O	–	·	·	–	·	·	·	·	·
Cc1ccccc1NC(=S)N(Cc1ccco1)C(C)c1cccs1 (centres undefined)	–	–	–	–	–	–	·	·	·
O=C(O)c1ccc2c3n(nc2c1)-c1ccc(Cl)cc1CO3	·	–	–	·	–	–	·	·	·
C[C@H]1CN([C@@H](C)CO)C(=O)c2cc(NC(=O)C3CCCCC3)ccc2O[C@H]1CN(C)C(=O)Nc1ccc2c(c1)OCO2	–	·	·	·	·	·	·	·	·
CCOc1ccc(NC(=O)COC(=O)c2ccc3c(c2)OCCO3)cc1	–	·	·	·	·	·	·	·	·
COc1ccc(Cl)cc1C(=O)NNC(=O)C1CCCO1 (centres undefined)	–	·	·	·	·	·	·	·	·
COc1ccccc1N(C)S(=O)(=O)c1ccc(C(=O)OCC(=O)NCc2cccs2)cc1	–	–	–	–	–	–	·	·	·
Clc1ccc(/C=C/c2nc3ccccc3[nH]2)cc1	–	–	–	–	–	–	·	·	·
Cc1ccc(CSCCNC(=O)CN(c2cc(C)ccc2C)S(C)(=O)=O)cc1	–	–	–	–	–	–	–	–	–
O=C(Nc1ncc2c(n1)-c1ccccc1CC2)c1ccc(Cl)cc1	–	–	–	–	–	–	·	·	·
Clc1ccc(CSc2snnc2-c2ccccc2)c(Cl)c1	–	–	–	–	7	–	–	–	25.0%
CCOC(=O)c1c(C)n(-c2ccc(C)cc2)c2ccc(OCC(O)CNCCCO)cc12 (centres undefined)	–	–	–	–	–	–	·	·	·
O=C(CSc1nc2ccccc2c(=O)n1Cc1ccco1)NCCN1C(=O)CSC1=O	–	–	–	–	–	–	·	·	·
COc1cc(-c2nc(-c3ccccc3)c(-c3cccs3)[nH]2)cc(OC)c1O	–	–	-10	·	–	–	51%	–	–
COc1cc2c(cc1OC)C(C)N(C(=O)c1ccc(Cl)c(S(=O)(=O)N3CCCCC3)c1)CC2 (centres undefined)	–	–	-11.2	·	–	–	32.5%	–	–
CCCCn1c(N)c(N(CC(C)C)C(=O)CSc2n[nH]c(-c3ccc(C)cc3)n2)c(=O)[nH]c1=O	–	–	–	·	–	–	·	·	·
Cc1cccc(OCCCC(=O)N2CCCc3ccccc32)c1C	–	–	–	–	–	–	–	–	–
Cc1ccccc1CSc1nc2ccccc2c(=O)[nH]1	–	–	–	–	–	–	·	·	·
COc1ccc(CN=Cc2c(C(F)(F)F)[nH][nH]c2=O)cc1	–	–	-11	·	–	–	27%	–	–
COC(=O)c1cc(NC(=O)CN(c2ccccc2OC)S(=O)(=O)c2ccccc2)ccc1Cl	–	–	-15	–	–	–	64%	–	–
SMILES	KCNK3 block	hERG rescue	KCNK9 block	Cl transport mod	KCNQ1 block	KCNQ1 pot	KCNK9 inh conf	Kir2-1 spec	KCNK9 uninduced
COC(=O)c1cc2occc2n1Cc1ccc(Cl)cc1	–	–	–	–	–	–	·	·	·
O=C(CC(Nc1ccc(F)cc1)c1ccccc1)c1ccccc1 (centres undefined)	–	–	-11	–	–	–	–	–	–
CCOc1ccc(CCNC(=O)CCNC(=O)c2ccccc2Cl)cc1OCC	–	–	–	·	–	–	·	·	·
CCCS(=O)(=O)c1c(S(=O)(=O)CCC)c2c(N)cccn2c1C(=O)c1ccc(F)cc1	–	–	–	–	–	–	·	·	·
O=C(Nc1ccccc1)C1C2CCC3C(CCC21)C3(Cl)Cl (centres undefined)	–	–	–	–	–	–	·	·	·
CCc1cc2c(=O)oc(-c3ccc(F)cc3)nc2s1	–	–	–	·	–	–	·	·	·
COc1ccc(-c2cc(C)nc3c(-c4ccccc4)cnn23)cc1	–	–	-9.51	–	–	–	57.5%	–	51.0%
c1ccc(OCCN2CCN(Cc3nc(-c4ccc5c(c4)OCO5)no3)CC2)cc1	–	–	–	·	–	–	–	–	–
CSc1ccc(CN(C)C(=O)c2cccc(S(=O)(=O)N3CCN(Cc4ccccc4)CC3)c2)cc1	–	–	–	·	9	–	–	–	–
C=CC[n+]1c(C)csc1Nc1ccc(C(=O)O)cc1	–	–	–	–	–	–	·	·	·
Oc1ccc(-c2nc3c4c(ncn3n2)-c2ccccc2CC42CCCC2)cc1	–	–	-9	–	–	–	36%	–	35%
Cc1ccccc1OCc1nc(-c2ccccc2)no1	–	–	–	–	–	–	·	·	·
CCCCn1c(N)c(-c2nc3ccccc3s2)c2c([N+](=O)[O-])nn(C)c(=O)c21	–	–	–	–	–	–	·	·	·
O=C(/C=C/c1cccs1)NC(=S)Nc1ccc(S(=O)(=O)Nc2ccccc2C(F)(F)F)cc1	–	–	–	–	–	–	–	–	–
Cc1c(Cl)cccc1NC(=S)N(CCN(C)C)C(C)c1ccco1 (centres undefined)	–	–	–	–	–	–	–	–	–
Cc1ccc(-c2[nH]c3ccccc3c2SCCNC(=O)c2cc3ccccc3oc2=O)cc1	–	–	–	–	6	–	–	–	–
Cc1sc2nc(SCc3nc4ccccc4[nH]3)n(Cc3ccco3)c(=O)c2c1C	–	–	-8.25	–	–	–	26.5%	–	31.5%

High-throughput results: PubChem, several laboratories
